The values that follow come from ChEMBL document CHEMBL3407377, “Synthesis and pharmacological evaluation of benzannulated derivatives as potent and selective sigma-1 protein ligands” (Eur J Med Chem, 2015).

A short description of assay [1]: Cytotoxicity against human SH-SY5Y cells assessed as cell viability after 72 hrs by MTT assay. It counts as cell-based. In short, it runs like this:
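Human neuroblastoma SY5Y cells were exposed to a range of concentrations up to 100 μM. Viability was read by colorimetric MTT assay, and the IC50 was taken from it.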

Assay [2] concerns the target Sigma non-opioid intracellular receptor 1 (Homo sapiens, UniProt Q99720). The assay can be described thus: Displacement of [3H](+)Pentazocine from sigma 1 receptor in human Jurkat cells after 120 mins by liquid scintillation counting analysis. It counts as cell-based. (In general: In a radioligand displacement assay an active substance lowers the binding of a labelled ligand.)

Assay [3] in a line: Ratio of IC50 for human SY5Y cells to Ki for sigma 1 receptor in human Jurkat cells. The procedure, abridged: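 Selectivity index was calculated as the SY5Y cytotoxicity IC50 divided by the S1R Ki. The IC50 came from a colorimetric MTT viability assay on human neuroblastoma SY5Y cells dosed up to 100 μM. The Ki came from [3H](+)-pentazocine competition binding on Jurkat cell membranes.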

The test system of assay [4] is Jurkat. The experiment in a line: Selectivity ratio of Ki for sigma2 receptor in human Jurkat cells to Ki for sigma1 receptor human Jurkat cells. It counts as cell-based. In short, it runs like this:
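Both affinities came from radioligand competition on Jurkat cell membranes. S1R used [3H](+)-pentazocine. S2R used [3H]-DTG with excess unlabelled (+)-pentazocine. Ki values were derived from IC50s, and the ratio was calculated as Ki(S2R)/Ki(S1R).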

Sigma non-opioid intracellular receptor 1, sequence (Q99720 whole entry): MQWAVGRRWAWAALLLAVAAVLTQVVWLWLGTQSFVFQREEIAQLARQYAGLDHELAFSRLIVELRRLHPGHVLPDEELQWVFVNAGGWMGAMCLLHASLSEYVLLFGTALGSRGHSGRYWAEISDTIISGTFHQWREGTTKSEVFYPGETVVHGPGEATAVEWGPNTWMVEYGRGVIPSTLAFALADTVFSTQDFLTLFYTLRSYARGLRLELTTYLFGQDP

For orientation: IC50 means the concentration needed to halve the response being measured. By Ki is commonly meant a dissociation constant, usually derived from enzyme kinetics or from competition with a known ligand. Low values mean higher affinity, high ones lower affinity. Regarding `O=c1oc2ccccc2n1CCCN1Cc2ccccc2C1`, the IC50 in assay [1] was over 100 µM. The Ki in assay [2] is over 0.1 µM.

Turning to `CN(CCCN1C(=O)COc2ccc(Br)cc21)Cc1ccccc1`, the IC50 in assay [1] came to 13.4 µM. The compound also returned a Ki in assay [2] of over 0.1 µM.

For `CN(CCCn1c(=O)sc2ccc(Cl)cc21)Cc1ccccc1`, the Ratio in assay [3] stood at 2124. Also, the IC50 in assay [1] came out at 9.9 µM. Further, the Ratio Ki in assay [4] amounted to 35. Also, the Ki in assay [2] is 0.0047 µM.

As to `O=c1oc2cc(Br)ccc2n1CCCN1Cc2ccccc2C1`, the IC50 in assay [1] was over 100 µM. In assay [2], this compound returned a Ki of over 0.1 µM.

Take `O=c1sc2cc(Br)ccc2n1CCCN1Cc2ccccc2C1`: the Ratio in assay [3] turned out to be 5471. Further, the IC50 in assay [1] was determined as 31.4 µM. For the same compound, the Ki in assay [2] stood at 0.0057 µM.

Consider `CN(CCCn1c(=O)oc2cc(Br)ccc21)Cc1ccccc1`, for which the Ratio in assay [3] is listed as 63291. Moreover, the IC50 in assay [1] came to 58.8 µM. The Ratio Ki in assay [4] was 37. Moreover, affinity in assay [2] was put at a Ki of 0.0009 µM.

On to `CN(CCCn1c(=O)oc2ccc(Cl)cc21)Cc1ccccc1`, for which the Ratio in assay [3] was determined as 15500. Besides, the IC50 in assay [1] is over 100 µM. In assay [4], the Ratio Ki worked out at 16. Affinity in assay [2] was put at a Ki of 0.0064 µM.

On to `O=C1COc2ccc(Br)cc2N1CCCN1Cc2ccccc2C1`, for which the IC50 in assay [1] is over 100 µM. The same compound had a Ki in assay [2] of over 0.1 µM.

Take `CN(CCCN1C(=O)[C@@H]2Cc3ccccc3CN2C1=O)Cc1ccccc1`: in assay [1], the IC50 is over 100 µM.

For the compound `CN(CCCn1c(=O)sc2cc(Br)ccc21)Cc1ccccc1`, in assay [3], the Ratio stood at 23250. In addition, the IC50 in assay [1] was 13.2 µM. Further, the Ratio Ki in assay [4] was determined as 48. Moreover, the Ki in assay [2] was 0.0006 µM.

As for `Cc1nc2ccccc2n1CCCN(C)Cc1ccccc1`, the IC50 in assay [1] was 50.2 µM. Moreover, the Ki in assay [2] is over 0.1 µM.

In the case of `Cn1c(=O)n(CCCN2Cc3ccccc3C2)c2ccccc21`, the IC50 in assay [1] is over 100 µM. In assay [2], this compound came in with a Ki of over 0.1 µM.

For `CN(CCCn1c(=O)sc2ccc(Br)cc21)Cc1ccccc1`, the Ratio in assay [3] amounted to 8417. For the same compound, the IC50 in assay [1] stood at 26.5 µM. In assay [4], the Ratio Ki was 35. For the same compound, in assay [2], affinity was put at a Ki of 0.0031 µM.

Take `O=c1sc2ccccc2n1CCCN1Cc2ccccc2C1`: the Ratio in assay [3] is given as over 3000. Also, in assay [1], the IC50 is over 100 µM. Besides, the affinity in assay [2], expressed as Ki, was 0.0303 µM.

In the case of `CN(CCCN1C(=O)CSc2ccc(Br)cc21)Cc1ccccc1`, the Ratio in assay [3] was determined as 8631. For the same compound, the IC50 in assay [1] was determined as 18.7 µM. Moreover, the Ratio Ki in assay [4] turned out to be 22. The compound also showed a Ki in assay [2] of 0.0022 µM.

On to `CN(CCCn1c(=O)sc2ccccc21)Cc1ccccc1`, for which the Ratio in assay [3] was found to be 973. Also, in assay [1], the IC50 turned out to be 10 µM. The same compound registered a Ki in assay [2] of 0.0103 µM.

Take `CN(CCCn1c(=O)oc2ccccc21)Cc1ccccc1`: the IC50 in assay [1] is over 100 µM. Also, the inhibition constant (Ki) in assay [2] was over 0.1 µM.

In the case of `CN(CCCn1c(=O)n(C)c2ccccc21)Cc1ccccc1`, the IC50 in assay [1] was 73.8 µM. Also, the Ki in assay [2] was over 0.1 µM.

Consider `CN(CCCn1c(=O)oc2ccc(Br)cc21)Cc1ccccc1`, for which the Ratio in assay [3] is listed as 11463. In addition, in assay [1], the IC50 amounted to 14.2 µM. In addition, the Ratio Ki in assay [4] came out at 13. The compound also yielded a Ki in assay [2] of 0.0012 µM.

Consider `O=C1[C@@H]2Cc3ccccc3CN2C(=O)N1CCCN1Cc2ccccc2C1`, for which, in assay [4], the Ratio Ki is 78. In addition, the Ki in assay [2] amounted to 0.0053 µM.
